Assay results: ChEMBL document CHEMBL2016555, “4-Methoxy-N-[2-(trifluoromethyl)biphenyl-4-ylcarbamoyl]nicotinamide: A Potent and Selective Agonist of S1P1” (ACS Med Chem Lett, 2011)
≈ marks a conversion by molar mass, not a printed value.

What was measured:
[1] = Plasma concentration in Lewis rat at 1 mg/kg, po at 24 hrs; format: ADME, organism-based; set-up: dose 1 mg/kg, route oral; details: Lewis, plasma
Outline: (§1)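 Female Lewis rats (N = 5/group) given one oral dose of 1 mg/kg (20% captisol, 1% HPMC, 1% pluronic F68, pH 2.1 with MSA); blood lymphocyte count and total plasma compound measured at 24 h; POC vs vehicle, ANOVA/Dunnett's test.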

[2] = target: T1, Sphingosine 1-phosphate receptor 1 (Homo sapiens, UniProt P21453); assay: Agonist activity at human S1P1 expressed in U2OS cells coexpressing eGFP assessed as receptor internalization after 1 hr by microscopic analysis; format: functional, cell-based
T1 sequence (P21453 whole entry, the tested form may be a part): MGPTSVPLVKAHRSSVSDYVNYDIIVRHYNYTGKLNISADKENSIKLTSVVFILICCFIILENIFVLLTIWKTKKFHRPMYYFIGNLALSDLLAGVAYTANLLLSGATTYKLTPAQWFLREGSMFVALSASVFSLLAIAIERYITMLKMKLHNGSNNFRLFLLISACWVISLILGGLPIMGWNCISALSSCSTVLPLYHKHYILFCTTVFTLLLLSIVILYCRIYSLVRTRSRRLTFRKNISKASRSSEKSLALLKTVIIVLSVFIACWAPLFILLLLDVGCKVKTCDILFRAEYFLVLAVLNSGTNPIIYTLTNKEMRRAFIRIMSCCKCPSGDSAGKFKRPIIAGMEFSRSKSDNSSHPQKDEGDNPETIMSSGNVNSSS
Outline: (§2)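 Human S1P1–eGFP fusion protein expressed in U2OS cells; agonism read as receptor internalization; EC50 derived, efficacy expressed relative to 1-(4-(6-benzylbenzofuran-2-yl)-3-fluorobenzyl)azetidine-3-carboxylic acid at 1.0 μM.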

[3] = target: T1, Sphingosine 1-phosphate receptor 1; assay: Agonist activity at human S1P1 expressed in U2OS cells coexpressing eGFP assessed as receptor internalization after 1 hr by microscopic analysis relative to 1-(4-(6-benzylbenzofuran-2-yl)-3-fluorobenzyl)azetidine-3-carboxylic acid; format: functional, cell-based; outline: as §2
[4] = Solubility of the compound in 0.01 M aqueous HCl; format: physicochemical
[5] = Solubility of the compound in phosphate buffer saline at pH 7.4; format: physicochemical; details: phosphate buffered saline
[6] = Solubility of the compound in simulated intestinal fluid; format: physicochemical
[7] = Apparent permeability across pig LLC-PK1 cells; format: ADME, cell-based, Sus scrofa
Outline: (§3)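 Permeability across porcine proximal tubule LLC-PK1 cell monolayers; apparent permeability (Papp) and efflux ratio determined.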

[8] = Efflux ratio of apparent permeability across pig LLC-PK1 cells; format: ADME, cell-based, Sus scrofa; outline: as §3
[9] = Intrinsic clearance in rat liver microsomes after 30 mins; format: ADME, Microsome; details: read-out: CLH
[10] = tested on: Rattus norvegicus; assay: Immunosuppressive activity in Lewis rat assessed as change in peripheral lymphocyte count at 1 mg/kg, po after 24 hrs relative to vehicle treated control; format: functional; outline: as §1
[11] = target: Sphingosine 1-phosphate receptor 3 (Homo sapiens, UniProt Q99500); assay: Agonist activity at human S1P3 expressed in CHO-K1 cells coexpressing Gq/i5 assessed as intracellular calcium release by fluorimetry; format: functional, cell-based
Sequence of Sphingosine 1-phosphate receptor 3 (Q99500 whole entry): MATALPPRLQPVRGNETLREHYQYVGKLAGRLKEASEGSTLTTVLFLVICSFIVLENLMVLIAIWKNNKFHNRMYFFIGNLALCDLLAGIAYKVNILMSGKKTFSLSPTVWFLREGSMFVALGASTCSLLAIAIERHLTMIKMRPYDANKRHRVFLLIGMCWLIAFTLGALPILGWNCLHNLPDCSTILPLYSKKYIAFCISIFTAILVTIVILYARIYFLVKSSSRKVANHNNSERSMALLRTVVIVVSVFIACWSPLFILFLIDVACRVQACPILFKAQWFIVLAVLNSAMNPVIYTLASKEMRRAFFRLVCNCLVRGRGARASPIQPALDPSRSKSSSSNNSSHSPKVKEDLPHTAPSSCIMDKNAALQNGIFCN
Outline: (§4)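 CHO-K1 cells expressing the human S1P receptor subtype plus chimeric Gq/i5; Ca2+ mobilization measured; efficacy relative to S1P at 0.20 μM; compounds not reaching >10% of control activity reported as > highest concentration tested.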

[12] = target: Sphingosine 1-phosphate receptor 2 (Homo sapiens, UniProt O95136); assay: Agonist activity at human S1P2 expressed in CHO-K1 cells coexpressing Gq/i5 assessed as intracellular calcium release by fluorimetry; format: functional, cell-based; outline: as §4
Sequence of Sphingosine 1-phosphate receptor 2 (O95136 whole entry): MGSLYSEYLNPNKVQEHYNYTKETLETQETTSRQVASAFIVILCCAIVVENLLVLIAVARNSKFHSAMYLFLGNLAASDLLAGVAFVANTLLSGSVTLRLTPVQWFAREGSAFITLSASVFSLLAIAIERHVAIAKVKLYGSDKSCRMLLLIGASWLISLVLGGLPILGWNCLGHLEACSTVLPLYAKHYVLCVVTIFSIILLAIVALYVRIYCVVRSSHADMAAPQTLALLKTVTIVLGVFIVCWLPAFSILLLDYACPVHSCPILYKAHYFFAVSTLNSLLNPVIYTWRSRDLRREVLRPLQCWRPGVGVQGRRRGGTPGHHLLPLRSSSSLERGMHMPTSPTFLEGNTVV

[13] = target: T2, Sphingosine 1-phosphate receptor 4 (Homo sapiens, UniProt O95977); assay: Agonist activity at human S1P4 expressed in CHO-K1 cells coexpressing Gq/i5 assessed as calcium mobilization-induced bioluminescence change after measured for 90 secs by fluorimetry; format: functional, cell-based
T2 sequence (O95977 whole entry): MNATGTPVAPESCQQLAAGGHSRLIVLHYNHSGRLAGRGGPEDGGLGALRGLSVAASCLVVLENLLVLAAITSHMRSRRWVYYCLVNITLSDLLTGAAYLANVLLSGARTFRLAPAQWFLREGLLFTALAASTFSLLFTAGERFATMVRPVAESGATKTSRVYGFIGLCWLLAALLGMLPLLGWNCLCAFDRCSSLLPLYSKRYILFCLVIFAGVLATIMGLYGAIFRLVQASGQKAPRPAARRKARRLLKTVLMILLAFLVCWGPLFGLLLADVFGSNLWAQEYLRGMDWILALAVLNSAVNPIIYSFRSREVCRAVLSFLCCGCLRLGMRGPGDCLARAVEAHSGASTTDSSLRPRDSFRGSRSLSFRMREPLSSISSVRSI

[14] = target: T3, Sphingosine 1-phosphate receptor 5 (Homo sapiens, UniProt Q9H228); assay: Agonist activity at human S1P5 expressed in CHO-K1 cells coexpressing Gq/i5 assessed as calcium mobilization-induced bioluminescence change measured for 90 secs by fluorimetry; format: functional, cell-based; outline: as §4
T3 sequence (Q9H228 whole entry): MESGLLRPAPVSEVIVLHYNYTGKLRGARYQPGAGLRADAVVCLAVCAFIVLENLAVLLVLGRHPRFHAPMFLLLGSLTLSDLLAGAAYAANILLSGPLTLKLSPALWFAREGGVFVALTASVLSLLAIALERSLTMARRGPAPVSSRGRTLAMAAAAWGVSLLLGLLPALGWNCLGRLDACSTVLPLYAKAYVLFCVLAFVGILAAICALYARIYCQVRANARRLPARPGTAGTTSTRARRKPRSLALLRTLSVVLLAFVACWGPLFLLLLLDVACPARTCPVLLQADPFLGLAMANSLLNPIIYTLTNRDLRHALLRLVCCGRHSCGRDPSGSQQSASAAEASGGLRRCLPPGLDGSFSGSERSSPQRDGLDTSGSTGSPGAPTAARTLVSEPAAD

[15] = target: T3, Sphingosine 1-phosphate receptor 5; assay: Agonist activity at human S1P5 expressed in CHO-K1 cells coexpressing Gq/i5 assessed as calcium mobilization-induced bioluminescence change measured for 90 secs by fluorimetry relative to S1P; format: functional, cell-based; outline: as §4
[16] = Clearance in Sprague-Dawley rat at 1 mg/kg, iv; format: ADME, organism-based; set-up: dose 1 mg/kg, route intravenous; details: in vivo
[17] = Volume of distribution at steady state in Sprague-Dawley rat at 1 mg/kg, iv; format: ADME, organism-based; set-up: dose 1 mg/kg, route intravenous; details: in vivo, read-out: Vdss
[18] = Half life in Sprague-Dawley rat at 1 mg/kg, iv; format: ADME, organism-based; set-up: dose 1 mg/kg, route intravenous; details: in vivo
[19] = AUC (0 to 48 hrs) in Sprague-Dawley rat at 1 mg/kg, iv; format: ADME, organism-based; set-up: time < 48 hr, dose 1 mg/kg, route intravenous; details: plasma
[20] = AUC (0 to 48 hrs) in Sprague-Dawley rat at 3 mg/kg, po; format: ADME, organism-based; set-up: time < 48 hr, dose 3 mg/kg, route oral; details: plasma
[21] = Bioavailability in Sprague-Dawley rat at 3 mg/kg, po and 1 mg/kg, iv; format: ADME, organism-based; details: in vivo
[22] = tested on: Rattus norvegicus; assay: AUC (0 to 48 hrs) in Sprague-Dawley rat at 100 mg/kg, po; format: ADME, organism-based, Plasma; set-up: time < 48 hr, dose 100 mg/kg, route oral; details: in vivo
[23] = Plasma concentration in Lewis rat at 0.3 mg/kg, po at 24 hrs; format: ADME, organism-based; set-up: dose 0.3 mg/kg, route oral
Outline: (§5)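 Female Lewis rats dosed orally once at 0.30, 1.0 or 3.0 mg/kg (N = 5; 3.0 mg/kg group N = 3) in 20% HPBCD, 1% HPMC, 1% pluronic F68, pH 2.1 with MSA; blood lymphocytes and plasma concentration at 24 h; ANOVA/Dunnett's vs vehicle.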

[24] = Plasma concentration in Lewis rat at 3 mg/kg, po at 24 hrs; format: ADME, organism-based; set-up: dose 3 mg/kg, route oral; outline: as §5
[25] = tested on: Rattus norvegicus; assay: Immunosuppressive activity in po dosed Lewis rat assessed as change in peripheral lymphocyte count after 24 hrs relative to vehicle treated control; format: functional, organism-based; outline: as §5
[26] = tested on: Rattus norvegicus; assay: Immunosuppressive activity in po dosed Lewis rat assessed as change in peripheral lymphocyte count at 3 mg/kg, po after 24 hrs relative to vehicle treated control; format: functional; outline: as §5
[27] = target: Voltage-gated inwardly rectifying potassium channel KCNH2 (Homo sapiens, UniProt Q12809); assay: Inhibition of human ERG
Sequence of Voltage-gated inwardly rectifying potassium channel KCNH2 (Q12809 whole entry): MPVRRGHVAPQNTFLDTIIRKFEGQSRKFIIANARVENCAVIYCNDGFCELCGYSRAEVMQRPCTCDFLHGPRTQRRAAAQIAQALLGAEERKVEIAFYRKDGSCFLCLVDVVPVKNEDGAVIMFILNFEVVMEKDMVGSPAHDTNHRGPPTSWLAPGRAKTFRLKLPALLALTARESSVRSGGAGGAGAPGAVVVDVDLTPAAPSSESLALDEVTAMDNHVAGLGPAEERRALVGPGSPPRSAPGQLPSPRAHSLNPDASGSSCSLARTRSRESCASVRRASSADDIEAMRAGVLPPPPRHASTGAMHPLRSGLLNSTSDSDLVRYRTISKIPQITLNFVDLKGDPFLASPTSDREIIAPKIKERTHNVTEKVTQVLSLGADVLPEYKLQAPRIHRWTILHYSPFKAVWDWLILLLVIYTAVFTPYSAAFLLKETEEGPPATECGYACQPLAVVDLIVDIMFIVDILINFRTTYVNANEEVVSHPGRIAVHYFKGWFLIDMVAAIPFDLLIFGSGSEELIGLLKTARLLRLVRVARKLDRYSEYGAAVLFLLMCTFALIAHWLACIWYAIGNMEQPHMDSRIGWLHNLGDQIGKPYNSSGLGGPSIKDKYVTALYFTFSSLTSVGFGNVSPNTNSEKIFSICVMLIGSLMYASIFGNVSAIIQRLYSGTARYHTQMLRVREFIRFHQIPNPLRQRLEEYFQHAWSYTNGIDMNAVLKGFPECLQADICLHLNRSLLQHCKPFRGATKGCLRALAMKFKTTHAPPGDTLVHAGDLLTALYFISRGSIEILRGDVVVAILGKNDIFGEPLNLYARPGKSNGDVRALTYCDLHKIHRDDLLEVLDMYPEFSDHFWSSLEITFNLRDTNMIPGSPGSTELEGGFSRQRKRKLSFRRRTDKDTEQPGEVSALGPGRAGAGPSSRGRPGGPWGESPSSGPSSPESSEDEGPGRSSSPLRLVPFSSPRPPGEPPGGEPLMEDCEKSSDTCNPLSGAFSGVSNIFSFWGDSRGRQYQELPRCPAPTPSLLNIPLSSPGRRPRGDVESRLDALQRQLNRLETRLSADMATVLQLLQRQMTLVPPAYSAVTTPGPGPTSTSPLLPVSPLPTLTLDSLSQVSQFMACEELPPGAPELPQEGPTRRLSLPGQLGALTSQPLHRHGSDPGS

[28] = target: Cytochrome P450 2D6 (Homo sapiens, UniProt P10635); assay: Inhibition of human CYP2D6; format: ADME
Sequence of Cytochrome P450 2D6 (P10635 whole entry): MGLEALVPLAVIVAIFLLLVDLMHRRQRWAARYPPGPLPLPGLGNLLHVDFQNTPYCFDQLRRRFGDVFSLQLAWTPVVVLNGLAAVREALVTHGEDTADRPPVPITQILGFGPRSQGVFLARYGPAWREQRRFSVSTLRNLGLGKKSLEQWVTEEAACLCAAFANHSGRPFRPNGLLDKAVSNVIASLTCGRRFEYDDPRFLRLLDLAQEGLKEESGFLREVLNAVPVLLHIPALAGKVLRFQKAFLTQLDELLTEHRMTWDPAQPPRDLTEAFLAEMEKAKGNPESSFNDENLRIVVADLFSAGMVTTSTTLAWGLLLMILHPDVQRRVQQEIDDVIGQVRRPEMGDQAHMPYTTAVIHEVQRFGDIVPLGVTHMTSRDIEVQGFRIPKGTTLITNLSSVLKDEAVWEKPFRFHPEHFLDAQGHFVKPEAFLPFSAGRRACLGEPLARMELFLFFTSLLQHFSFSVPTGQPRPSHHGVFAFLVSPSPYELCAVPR

[29] = target: T4, PXR (NR1I2) (Homo sapiens, UniProt O75469); assay: Induction of human PXR at 10 uM relative to control; details: read-out: Activity
T4 sequence (O75469 whole entry): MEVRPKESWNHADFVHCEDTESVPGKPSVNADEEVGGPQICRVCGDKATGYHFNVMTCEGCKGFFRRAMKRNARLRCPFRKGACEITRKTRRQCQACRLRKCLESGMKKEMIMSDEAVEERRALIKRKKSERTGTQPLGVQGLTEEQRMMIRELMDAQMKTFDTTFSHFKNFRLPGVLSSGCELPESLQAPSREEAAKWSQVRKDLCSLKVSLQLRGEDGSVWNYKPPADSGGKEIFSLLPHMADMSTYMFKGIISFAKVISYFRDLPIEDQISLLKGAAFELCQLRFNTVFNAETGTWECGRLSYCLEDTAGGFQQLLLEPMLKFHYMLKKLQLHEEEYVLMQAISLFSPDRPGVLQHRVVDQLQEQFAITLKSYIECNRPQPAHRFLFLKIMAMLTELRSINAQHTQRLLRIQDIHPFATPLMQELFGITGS

[30] = tested on: Rattus norvegicus; assay: Toxicity in Sprague-Dawley rat assessed as mortality at 50 mg/kg, po administered qd for 4 days; format: organism-based; set-up: dose 50 mg/kg, route oral; details: in vivo, 96 h
Outline: (§6)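 Male Sprague-Dawley rats, N = 3/group, dosed orally once daily for 4 days at 50 or 200 mg/kg. Endpoints were mortality, clinical signs, body weight, and clinical chemistry including total bilirubin and cholesterol.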

[31] = tested on: Rattus norvegicus; assay: Toxicity in Sprague-Dawley rat assessed as clinical signs at 50 mg/kg, po administered qd for 4 days; format: organism-based; set-up: dose 50 mg/kg, route oral; details: in vivo, 96 h; outline: as §6
[32] = tested on: Rattus norvegicus; assay: Toxicity in Sprague-Dawley rat assessed as weight loss at 50 mg/kg, po administered qd for 4 days; format: organism-based; set-up: dose 50 mg/kg, route oral; details: in vivo, 96 h; outline: as §6
[33] = tested on: Rattus norvegicus; assay: Toxicity in Sprague-Dawley rat assessed as mortality at 200 mg/kg, po administered qd for 4 days; format: organism-based; set-up: dose 200 mg/kg, route oral; details: in vivo, 96 h; outline: as §6
[34] = tested on: Rattus norvegicus; assay: Toxicity in Sprague-Dawley rat assessed as adverse clinical signs at 200 mg/kg, po administered qd for 4 days; format: organism-based; set-up: dose 200 mg/kg, route oral; details: in vivo, 96 h; outline: as §6
[35] = tested on: Rattus norvegicus; assay: Toxicity in Sprague-Dawley rat assessed as weight loss at 200 mg/kg, po administered qd for 4 days; format: organism-based; set-up: dose 200 mg/kg, route oral; details: in vivo, 96 h; outline: as §6
[36] = tested on: Rattus norvegicus; assay: Toxicity in Sprague-Dawley rat assessed as increase in bilirubin level at 50 mg/kg, po administered qd for 4 days; format: organism-based; set-up: dose 50 mg/kg, route oral; details: in vivo, 96 h; outline: as §6
[37] = tested on: Rattus norvegicus; assay: Toxicity in Sprague-Dawley rat assessed as increase in bilirubin level at 200 mg/kg, po administered qd for 4 days; format: organism-based; set-up: dose 200 mg/kg, route oral; details: in vivo, 96 h; outline: as §6
[38] = tested on: Rattus norvegicus; assay: Toxicity in Sprague-Dawley rat assessed as increase in cholesterol level at 200 mg/kg, po administered qd for 4 days; format: organism-based; set-up: dose 200 mg/kg, route oral; details: in vivo, 96 h; outline: as §6
[39] = Plasma protein binding in Sprague-Dawley rat in vitro by ultracentrifugation; details: read-out: PPB (converted)

## COc1ccccc1C(=O)NC(=O)Nc1ccc(-c2ccccn2)c(C(F)(F)F)c1
[1]
  concentration at 24 h: 13 ng/mL
[2]
  EC50: 0.013 µM
[3]
  Efficacy: 110%
[4]
  solubility: 28 µg/mL (≈ 67.4 µM)
[5]
  solubility: 19 µg/mL (≈ 45.7 µM)
[6]
  solubility: 8.5 µg/mL (≈ 20.5 µM)
[7]
  Papp: 7.4 ×10⁻⁶ cm/s
[8]
  efflux ratio: 1.1
[9]
  microsomal CLint: 15 µL/min/mg
[10]
  Activity: -14%

## COc1ccccc1C(=O)NC(=S)Nc1ccc(N2CCCCC2)c(Cl)c1
[11]
  EC50: > 25 µM
[2]
  EC50: 0.43 µM
[3]
  Efficacy: 87%
[4]
  solubility: < 1 µg/mL
[5]
  solubility: < 1 µg/mL
[6]
  solubility: 27 µg/mL (≈ 66.8 µM)
[7]
  Papp: 1.8 ×10⁻⁶ cm/s
[8]
  efflux ratio: 1
[9]
  microsomal CLint: 29 µL/min/mg

## COc1ccccc1C(=O)NC(=O)Nc1ccc(OCC(F)(F)F)c(C(F)(F)F)c1
[1]
  concentration at 24 h: 1 ng/mL
[2]
  EC50: 0.0068 µM
[3]
  Efficacy: 83%
[4]
  solubility: < 1 µg/mL
[5]
  solubility: < 1 µg/mL
[6]
  solubility: 2.2 µg/mL (≈ 5.04 µM)
[7]
  Papp: < 1 ×10⁻⁶ cm/s
[9]
  microsomal CLint: 25 µL/min/mg
[10]
  Activity: 4%

## COc1ccccc1C(=O)NC(=O)Nc1ccc(-c2nccs2)c(C(F)(F)F)c1
[1]
  concentration at 24 h: 1 ng/mL
[2]
  EC50: 0.038 µM
[3]
  Efficacy: 130%
[4]
  solubility: 1.1 µg/mL (≈ 2.61 µM)
[5]
  solubility: < 1 µg/mL
[6]
  solubility: 12 µg/mL (≈ 28.5 µM)
[7]
  Papp: 12 ×10⁻⁶ cm/s
[8]
  efflux ratio: 1.4
[9]
  microsomal CLint: 33 µL/min/mg
[10]
  Activity: -18%

## COc1ccncc1C(=O)NC(=O)Nc1ccc(-c2ccccc2)c(C(F)(F)F)c1
[12]
  EC50: > 25 µM
[11]
  EC50: > 25 µM
[13]
  EC50: > 50 µM
[14]
  EC50: 4.3 µM
[15]
  Efficacy: 58%
[16]
  clearance: 4.17 mL/min/kg
[17]
  Vd: 6.3 L/kg
[18]
  half-life: 19 h
[19]
  AUC(0-t) at 48 h: 3400 ng·h/mL
[20]
  AUC(0-t) at 48 h: 13000 ng·h/mL
[21]
  bioavailability: 140%
[22]
  AUC: 350000 ng·h/mL
[23]
  concentration at 24 h: 17 ng/mL
[24]
  concentration at 24 h: 160 ng/mL
[25]
  Activity: Dose-dependent effect
[26]
  Activity: 81%
[27]
  IC50: > 10 µM
[28]
  IC50: > 30 µM
[29]
  activity at 10 µM: 3.7%
[30]
  Activity: Non-toxic
[31]
  Activity: Non-toxic
[32]
  Activity: Non-toxic
[33]
  Activity: Non-toxic
[34]
  Activity: Non-toxic
[35]
  Activity: Non-toxic
[36]
  Activity: Toxic
[37]
  Activity: Toxic
[38]
  Activity: Toxic
[3]
  Efficacy: 96%
[9]
  microsomal CLint: < 14 µL/min/mg
[10]
  Activity: -67%
[39]
  fraction unbound: 0.05
